# What was measured:
# Aspergillus niger [1] = assay: Antifungal activity against Aspergillus niger; Range is 16-32; format: functional
# How it was run: (§1)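 Agar dilution MIC. Twofold serial drug dilutions in yeast nitrogen base medium with 1% dextrose, 0.15% asparagine and 1.5% agar. Agar surfaces inoculated using a Steers multiple inocula replicator, then incubated at 35 °C for 24-48 h. MIC was recorded as the lowest concentration inhibiting visible growth. Amphotericin B, miconazole and nystatin served as controls.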
# Candida albicans [2] = assay: Antifungal activity against Candida albicans; Range is 8-16; format: functional; how it was run: as §1
# Candida albicans [3] = assay: Antifungal activity against Candida stellatoidea; format: functional; how it was run: as §1
# Kluyveromyces marxianus [4] = assay: Antifungal activity against Candida pseudotropicalis; format: functional; how it was run: as §1
# Diutina rugosa = assay: Antifungal activity against Candida rugosa; format: functional; how it was run: as §1
# Candida tropicalis [5] = assay: Antifungal activity against Candida tropicalis; format: functional; how it was run: as §1
# Mucor fragilis = assay: Antifungal activity against Mucor fragilis; format: functional; how it was run: as §1
# Aspergillus niger [6] = assay: Antifungal activity against Aspergillus niger; format: functional; how it was run: as §1
# Candida albicans [7] = assay: Antifungal activity against Candida albicans; Range is 16-32; format: functional; how it was run: as §1
# Kluyveromyces marxianus [8] = assay: Antifungal activity against Candida pseudotropicalis; Range is 8-16; format: functional; how it was run: as §1
# Aspergillus niger [9] = assay: Antifungal activity against Aspergillus niger; Range is 32-64; format: functional; how it was run: as §1
# Candida albicans [10] = assay: Antifungal activity against Candida albicans; format: functional; how it was run: as §1
# Candida parapsilosis = assay: Antifungal activity against Candida parapsilosis; format: functional; how it was run: as §1
# Trichophyton benhamiae [11] = assay: Antifungal activity against Trichophyton mentagrophytes; Range is 32-64; format: functional, trychophyton mentagrophytes; how it was run: as §1
# Trichophyton rubrum [12] = assay: Antifungal activity against Trichophyton rubrum; Range is 8-32; format: functional
# Candida tropicalis [13] = assay: Antifungal activity against Candida tropicalis; Range is 8-32; format: functional; how it was run: as §1
# Trichophyton benhamiae [14] = assay: Antifungal activity against Trichophyton mentagrophytes; format: functional, trychophyton mentagrophytes; how it was run: as §1
# Trichophyton rubrum [15] = assay: Antifungal activity against Trichophyton rubrum; format: functional; how it was run: as §1
# Candida albicans [16] = assay: Antifungal activity against Candida albicans; Range is 64-128; format: functional; how it was run: as §1
# Trichophyton rubrum [17] = assay: Antifungal activity against Trichophyton rubrum; Range is 4-8; format: functional; how it was run: as §1
# Aspergillus niger [18] = assay: Antifungal activity against Aspergillus niger; Range is 64-128; format: functional; how it was run: as §1
# Trichophyton benhamiae [19] = assay: Antifungal activity against Trichophyton mentagrophytes; Range is 16-32; format: functional; details: trychophyton mentagrophytes
# Trichophyton rubrum [20] = assay: Antifungal activity against Trichophyton rubrum; Range is 32-64; format: functional; how it was run: as §1
Molecule,MIC (Candida albicans [3]),MIC (Kluyveromyces marxianus [4]),MIC (Diutina rugosa),MIC (Candida tropicalis [5]),MIC (Mucor fragilis),MIC (Aspergillus niger [6]),MIC (Candida albicans [10]),MIC (Candida parapsilosis; Lodderomyces parapsilosis),MIC (Trichophyton benhamiae [14]),also measured
c1cc2nnc(C3CCCC3)nc2cn1,32 µg/mL,16 µg/mL,16 µg/mL,64 µg/mL,4 µg/mL,–,–,–,–,MIC (Aspergillus niger [1]): 16 µg/mL; MIC (Candida albicans [2]): 8 µg/mL
FC(F)(F)c1nnc2ccncc2n1,16 µg/mL,–,16 µg/mL,32 µg/mL,8 µg/mL,32 µg/mL,–,–,–,MIC (Candida albicans [7]): 16 µg/mL; MIC (Kluyveromyces marxianus [8]): 8 µg/mL
CC1N=Nc2ncccc2N1 (stereo not given),–,64 µg/mL,–,64 µg/mL,–,–,64 µg/mL,64 µg/mL,–,MIC (Aspergillus niger [9]): 32 µg/mL; MIC (Trichophyton benhamiae [11]): 32 µg/mL; MIC (Trichophyton rubrum [12]): 8 µg/mL
Cc1nnc2ccnc(C)c2n1,–,–,–,–,–,64 µg/mL,–,128 µg/mL,8 µg/mL,MIC (Candida albicans [2]): 8 µg/mL; MIC (Kluyveromyces marxianus [8]): 8 µg/mL; MIC (Candida tropicalis [13]): 8 µg/mL; MIC (Trichophyton rubrum [15]): 8 µg/mL
C(=C\N1CCCCC1)/c1nnc2ccncc2n1,–,128 µg/mL,–,128 µg/mL,–,–,–,128 µg/mL,16 µg/mL,MIC (Candida albicans [16]): 64 µg/mL; MIC (Trichophyton rubrum [17]): 4 µg/mL; MIC (Aspergillus niger [18]): 64 µg/mL
CCCCCCCCCCCCCCCCCc1nnc2ccncc2n1,> 128 µg/mL,128 µg/mL,> 128 µg/mL,128 µg/mL,128 µg/mL,128 µg/mL,128 µg/mL,–,–,–
c1ccc(-c2ccc(-c3nnc4ccncc4n3)cc2)cc1,> 128 µg/mL,128 µg/mL,> 128 µg/mL,128 µg/mL,128 µg/mL,–,128 µg/mL,–,–,MIC (Aspergillus niger [18]): 64 µg/mL
Cc1nc(C)c2nc(-c3ccc(F)cc3)nnc2c1N,> 128 µg/mL,–,> 128 µg/mL,> 128 µg/mL,128 µg/mL,> 128 µg/mL,> 128 µg/mL,> 128 µg/mL,128 µg/mL,MIC (Trichophyton rubrum [15]): 128 µg/mL
NYSTATIN,> 128 µg/mL,8 µg/mL,> 128 µg/mL,16 µg/mL,16 µg/mL,16 µg/mL,16 µg/mL,–,–,MIC (Candida parapsilosis): 16 µg/mL; MIC (Trichophyton benhamiae [19]): 16 µg/mL; MIC (Trichophyton rubrum [15]): 32 µg/mL
Cc1cc2nnc(-c3ccc(F)cc3)nc2c(C)n1,> 128 µg/mL,128 µg/mL,> 128 µg/mL,128 µg/mL,64 µg/mL,128 µg/mL,128 µg/mL,–,64 µg/mL,MIC (Trichophyton rubrum [15]): 64 µg/mL
c1cc2c(cn1)NC1(CCCCC1)N=N2,–,128 µg/mL,–,128 µg/mL,–,128 µg/mL,128 µg/mL,128 µg/mL,–,MIC (Trichophyton benhamiae [11]): 32 µg/mL; MIC (Trichophyton rubrum [20]): 32 µg/mL
Cc1nnc2ncccc2n1,–,128 µg/mL,–,128 µg/mL,–,–,128 µg/mL,64 µg/mL,128 µg/mL,MIC (Aspergillus niger [9]): 32 µg/mL; MIC (Trichophyton rubrum [15]): 128 µg/mL
c1cc2nnc(C3CCC3)nc2cn1,32 µg/mL,16 µg/mL,32 µg/mL,32 µg/mL,16 µg/mL,–,–,–,–,MIC (Aspergillus niger [1]): 16 µg/mL; MIC (Candida albicans [2]): 8 µg/mL
Cc1nnc2ccncc2n1,32 µg/mL,8 µg/mL,16 µg/mL,8 µg/mL,16 µg/mL,–,–,16 µg/mL,16 µg/mL,MIC (Aspergillus niger [1]): 16 µg/mL; MIC (Candida albicans [2]): 8 µg/mL; MIC (Trichophyton rubrum [17]): 4 µg/mL
CC(C)(C)c1ccc(-c2nnc3ccncc3n2)cc1,> 128 µg/mL,128 µg/mL,> 128 µg/mL,128 µg/mL,128 µg/mL,128 µg/mL,128 µg/mL,–,–,–
COc1cc(-c2nnc3ccncc3n2)cc(OC)c1OC,128 µg/mL,64 µg/mL,128 µg/mL,128 µg/mL,128 µg/mL,128 µg/mL,–,–,–,MIC (Candida albicans [16]): 64 µg/mL
c1cc2nnc(C3CC3)nc2cn1,64 µg/mL,16 µg/mL,64 µg/mL,32 µg/mL,16 µg/mL,32 µg/mL,16 µg/mL,–,–,–
CCOc1ccc(-c2nnc3ccncc3n2)cc1,> 128 µg/mL,64 µg/mL,> 128 µg/mL,64 µg/mL,128 µg/mL,–,64 µg/mL,–,–,MIC (Aspergillus niger [18]): 64 µg/mL
c1ccc(OCc2nnc3ccncc3n2)cc1,16 µg/mL,–,8 µg/mL,16 µg/mL,4 µg/mL,–,–,–,–,MIC (Aspergillus niger [1]): 16 µg/mL; MIC (Candida albicans [2]): 8 µg/mL; MIC (Kluyveromyces marxianus [8]): 8 µg/mL
c1cnc(-c2nnc3ccncc3n2)cn1,64 µg/mL,32 µg/mL,64 µg/mL,64 µg/mL,64 µg/mL,–,64 µg/mL,–,–,MIC (Aspergillus niger [9]): 32 µg/mL

# Source: ChEMBL document CHEMBL1124369, “Pyrido[3,4-e]-1,2,4-triazines and related heterocycles as potential antifungal agents” (1989)
